Drawing on ChEMBL document CHEMBL2040749, “Novel polycyclic 'cage'-1,2-diamines as potential anti-tuberculosis agents” (2012), this text covers MIC and Ratio for eight compounds.

Common to all, as to format: functional
Test [1] relates to Mycobacterium tuberculosis. As to the kind of experiment: Antitubercular activity against multi-drug resistant Mycobacterium tuberculosis after 21 days by BACTEC MGIT 960 method. The settings on record: 504 h. An outline of the steps:
(§1)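 Compounds dissolved in 100% methanol (10 mg/mL stock), sonicated, filter-sterilised, diluted in sterile water; twofold serial dilutions, working range 8 to 0.125 µg/mL. Strains grown in Middlebrook 7H9 + OADC at 37 °C; inoculum adjusted to McFarland 1, diluted tenfold to 10^5 CFU/mL into MGIT tubes. Drug-free control received a 1:100 inoculum. MIC is the lowest dilution negative when the control turns positive. Triplicate.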

In test [2] the test system is Mycobacterium tuberculosis. As to the kind of experiment: Antitubercular activity against extensively drug-resistant Mycobacterium tuberculosis after 21 days by BACTEC MGIT 960 method. As to conditions: 504 h. An outline of the steps:
as §1

Test [3] concerns Mycobacterium tuberculosis. As to the kind of experiment: Ratio of SQ109 MIC to compound MIC for extensively drug-resistant Mycobacterium tuberculosis.
Test [4] has as its system Mycobacterium tuberculosis. As to the kind of experiment: Ratio of SQ109 MIC to compound MIC for multi-drug resistant Mycobacterium tuberculosis.

Regarding `CC(C)=CCC/C(C)=C/CNCCNC1C2CC3CC(C2)CC1C3.Cl.Cl` (stereo not drawn), the MIC (in general, the lowest concentration found to suppress growth) came out at 2 µg/mL in test [1] and 4 µg/mL in test [2].

Consider `CC(C)=CCC/C(C)=C/CNC(=O)CN1[C@H]2C3C4CC5C6C4C2C6[C@@]1(O)C53` (mixture of isomers), for which the MIC turned out to be 4 µg/mL in test [1] and 8 µg/mL in test [2].

With `CC(C)=CCC/C(C)=C/CNCC(=O)N[C@]12O[C@H]3C4C5CC(C6C5C3C61)C42` (mixture of isomers), the MIC in test [1] was 4 µg/mL; in test [2], 8 µg/mL.

Turning to `CC(C)=CCC/C(C)=C/CNCCN[C@@H]1C2C3CC4C5C3CC2C5C41.Cl.Cl` (mixture of isomers), the MIC stood at 4 µg/mL in test [1] and 8 µg/mL in test [2].

Consider `CC(C)=CCC/C(C)=C/CNCCN[C@]12O[C@H]3C4C5CC(C6C5C3C61)C42.Cl.Cl` (mixture of isomers), for which the results for the minimum inhibitory concentration (MIC) in test [1] and in test [2] were 2 µg/mL and 4 µg/mL, respectively.

Consider `CC(C)=CCC/C(C)=C/CNCCN[C@@H]1C2C3CC4C5C3C1C5[C@@H](O)C42.Cl.Cl` (mixture of isomers), for which the MIC in test [1] was 2 µg/mL; in test [2], 4 µg/mL.

In the case of `CC(C)=CCC/C(C)=C/CNCCN1[C@H]2C3C4CC5C6C4C2C6[C@@]1(O)C53.Cl.Cl` (mixture of isomers), the results for the MIC in test [1] and in test [2] were 2 µg/mL and 4 µg/mL, respectively.

Take `CC(C)=CCC/C(C)=C/CNCCNC1C2C3CC4C5CC(C42)C1C53.Cl.Cl` (racemic): the MIC in test [1] stood at 1 µg/mL; in test [2], 2 µg/mL. The Ratio in test [3] and in test [4] was 2 in each case.
